MrgX1 ag = human MrgX1 receptor agonism, primary screen | B-score at 10 µM | actives 0.44% (n = 310,000) | AID 588627 | MrgX1-HEK293 cells, Fluo-4 calcium fluorescence, agonist mode; stronger effect = higher value | Q96LB2;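 active means calcium response B-score plate-corrected fluorescence ratio at least 3 library SD, with starting fluorescence B-score inside 5 SD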
Target sequence (Q96LB2 whole entry, looked up): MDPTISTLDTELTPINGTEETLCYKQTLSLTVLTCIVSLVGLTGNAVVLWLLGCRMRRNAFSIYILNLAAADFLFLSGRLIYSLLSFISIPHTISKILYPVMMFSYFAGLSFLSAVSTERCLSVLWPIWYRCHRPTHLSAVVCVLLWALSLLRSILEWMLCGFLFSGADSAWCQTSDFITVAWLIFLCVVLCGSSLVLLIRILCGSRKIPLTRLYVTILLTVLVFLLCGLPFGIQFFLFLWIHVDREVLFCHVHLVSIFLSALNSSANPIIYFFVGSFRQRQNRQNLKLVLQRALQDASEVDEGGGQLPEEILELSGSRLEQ
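Material: MrgX1-expressing HEK293 cells; input: 15,000 cells per well; doses: test compound given as first of three sequential additions; schedule: overnight plating before 1 h dye loading; technique: Fluo-4 NW calcium-flux fluorescence, kinetic read; evaluation: baseline-normalised fluorescence change ratio, B-scored; control set: plate-wise positive and negative controls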
RGS4 act = potentiators or activators of RGS4 | HEK293 M3R/inducible RGS4, carbachol calcium flux Fluo4; stronger effect = lower value | B-score at 10 µM | actives 0.92% (n = 310,000);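 active means B-score of the integrated calcium signal more than 4 SD below the library mean, with starting fluorescence not abnormally high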;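 further: negative B-score means reduced calcium response which marks RGS4 activation or potentiation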
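test system = M3R-expressing HEK293 line, RGS4 induced by doxycycline | probe or stimulus = carbachol at ECmax as muscarinic agonist stimulus | timing = dye loading 30 min 37 °C, buffer rest 30 min RT | signal = calcium dye Fluo4 fluorescence | evaluation = B score from integrated fluorescence ratio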
MrgX1 antag = human MrgX1 receptor antagonism, primary screen; MRGX1-HEK293 calcium flux, Fluo-4, BAM8-22 antagonism; stronger effect = lower value; B-score at 10 µM; actives 1.3% (n = 310,000); AID 588676;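 active means calcium-response B-score plate-corrected more than 3 library SD below zero, starting fluorescence within 5 deviations, no agonist response on first addition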;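 further: peak minus trough fluorescence over baseline after final BAM8-22 challenge near maximal dose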
MrgX1 allo act = human MrgX1 positive allosteric modulation, primary screen | Q96LB2 | MrgX1-HEK293, Fluo-4 calcium flux, FDSS; stronger effect = higher value | B-score at 10 µM | actives 0.63% (n = 310,000);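 active means plate-corrected calcium response at least 3 library SD above typical, normal starting fluorescence, not activating the receptor alone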;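 further: compound read alongside a low EC10 to EC30 dose of BAM8-22 agonist; peak minus trough fluorescence over baseline measured at the second addition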
RGS4 block = inhibitors of human RGS4. P49798. HEK293 M3R/RGS4 inducible, Fluo-4 calcium flux; stronger effect = higher value; triggered by carbachol at its EC20. B-score at 10 µM. actives 0.45% (n = 310,000);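 active means B-score, a plate-corrected calcium signal, over three deviations above library mean, with baseline fluorescence within five deviations of library mean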;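 further: RGS4 expression induced by doxycycline in cells with stable M3 receptor; B-score is computed from the integrated fluorescence ratio over baseline after carbachol; higher B-score means a larger calcium signal and so more RGS4 inhibition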
Of the large screens only hits and unclear results are named; the others gave an inactive call. Sampled rows, rich in hits. Any-hit rate of the full collection: about 3.5%.

Cc1cc(-c2nnc(SCC(=O)c3ccc(F)cc3)o2)no1	none
CCC(C)Nc1nc2c(c(=O)[nH]c(=O)n2C)n1CCOc1ccccc1 (centres undefined)	none
COc1ccccc1CN(C)C(=O)c1cc(-c2cccs2)nc2ccccc12	RGS4 act -8.58
Cc1ccc(/C=N/NC(=O)CSc2nc3ccccc3c(=O)n2-c2ccccc2C)s1	none
COCOc1ccc(-c2oc3c(C/C=C(\C)CCC=C(C)C)ccc(O)c3c(=O)c2OCOC)c(OCOC)c1	MrgX1 antag -6.9
COc1ccccc1NC(=O)Cn1nc(-c2ccc(Cl)cc2)c2ccccc2c1=O	MrgX1 ag 33.8
Cc1cccc(C)c1OCCCCN1CCCCC1	none
COC(=O)c1ccc(C23CC4(C2)[C@H](CN(C)[C@@H]4c2ccccc2)C3c2ccc(Cl)nc2)cc1 (some centres undefined)	RGS4 act -7.1
Cc1ccc(S(=O)(=O)Nc2ccccc2-c2ccccc2NS(=O)(=O)c2ccc(C)cc2)cc1	none
CC1CN(C(=O)c2ccc(CNS(=O)(=O)c3cccc(Cl)c3)cc2)CC(C)O1 (centres undefined)	none (no result: MrgX1 ag, MrgX1 antag, MrgX1 allo act)
COc1cc(F)ccc1S(=O)(=O)NCc1cccnc1	none
CC(NC(=O)/C=C/c1ccco1)c1nc2ccccc2n1Cc1ccccc1F (centres undefined)	MrgX1 antag -5.31
O=Cc1ccc(N2N=C(c3ccccc3)CC2c2ccccc2)cc1 (centres undefined)	RGS4 act -10
COC(=O)CCC(=O)Nc1sc(Cc2ccccc2)c(C)c1C(N)=O	none
O=C(/C=C/NNC(=O)c1ccc(Br)cc1)c1ccccc1	none
COC(=O)COn1c(SCC(=O)OC)nc2ccccc2c1=O	MrgX1 antag -4.65
CCc1nc(NC(=O)Cc2csc(C)n2)sc1C(=O)OC	none
CC(Oc1ccc(Br)cc1)C(=O)NC1CCN(Cc2ccccc2)CC1 (centres undefined)	RGS4 act -7.6
CC1(NC(=O)Nc2cccc3ccccc23)CCS(=O)(=O)C1 (centres undefined)	none
CC(C[N+](C)(C)C)OC(=O)C1(c2ccccc2)CCCC1 (centres undefined)	RGS4 act -10
O=C(COc1ccccc1[N+](=O)[O-])N(Cc1ccccc1)c1ccccn1	none
COc1cccc(CNC(=O)C2CCC(CNc3c(N4CCC(C)CC4)c(=O)c3=O)CC2)c1 (centres undefined)	none
CN(C)CCCN(Cc1ccccc1)C(=S)Nc1ccc(SC(F)F)cc1	RGS4 act -7.3
CC(=O)N1N=C(c2ccc(NS(C)(=O)=O)cc2)CC1c1ccc2nccnc2c1 (centres undefined)	MrgX1 antag -7.2
Cc1nnc(SCc2cccc([N+](=O)[O-])c2)[nH]c1=O	none
CCOc1ccc(/C=C2/C(=O)N(c3ccc(OC)cc3)C(=S)N2CC(=O)OC)cc1OCC	MrgX1 antag -6.4
O=c1c2ccc([N+](=O)[O-])cc2ncn1CCOc1ccc(Cl)cc1	RGS4 act -8.2
CCC(=O)N1CCc2cc(S(=O)(=O)CCC(=O)N(C)c3ccc(OC)cc3OC)ccc21	none
O=C(O)COc1ccc(/C=C/c2nc3ccc([N+](=O)[O-])cc3s2)cc1	MrgX1 antag -4.8
O=C(NCc1csc2ccccc12)Nc1cc(Cl)cc(Cl)c1	MrgX1 antag -4.6
COc1cc(/C=N/NC(=O)Cc2ccc(Br)cc2)cc(OC)c1O	MrgX1 allo act 7.5
COc1ccc(OC)c(CCNC(=O)CCC(=O)N2CCOc3ccc(C)cc32)c1	none
COc1ccc(S(=O)(=O)N2CCOCC2)cc1NC(=O)C1COc2ccccc2O1 (centres undefined)	none
c1ccc(-c2ccc(OCCCNC3CCCC3)cc2)cc1	none
Cc1ccccc1CN1CCN(S(=O)(=O)c2ccc(F)cc2)CC1	none
COC(=O)N[C@H](CC(C)=O)c1ccccc1	none
O=C(CSc1nnc(-c2cccs2)o1)N1CCc2ccccc21	none
COCCn1c(SCc2cccc([N+](=O)[O-])c2)nc2ccccc2c1=O	none
COc1ccc(CNC(=O)C(c2ccc(C)cc2)N(Cc2cccs2)C(=O)c2ccc3c(c2)OCCO3)cc1 (centres undefined)	RGS4 act -7.5
O=C1c2ccccc2NC(c2cccc(Cl)c2)N1N=C1CCCCCC1 (centres undefined)	MrgX1 allo act 8.65
O=[N+]([O-])c1ccccc1S(=O)(=O)N1CCN(Cc2ccc3c(c2)OCO3)CC1	none
